Measurements taken from ChEMBL document CHEMBL1127475, “Novel amidine-containing peptidyl phosphonates as irreversible inhibitors for blood coagulation and related serine proteases” (J Med Chem, 1994).
Activity calls are given as the source filed them. No cut-off for these calls is given here.

Key:
[1] = target: T1, Serine protease 1 (Bos taurus) (UniProt P00760); assay: The compound was measured for inhibitory activity against bovine trypsin
T1 sequence (whole entry): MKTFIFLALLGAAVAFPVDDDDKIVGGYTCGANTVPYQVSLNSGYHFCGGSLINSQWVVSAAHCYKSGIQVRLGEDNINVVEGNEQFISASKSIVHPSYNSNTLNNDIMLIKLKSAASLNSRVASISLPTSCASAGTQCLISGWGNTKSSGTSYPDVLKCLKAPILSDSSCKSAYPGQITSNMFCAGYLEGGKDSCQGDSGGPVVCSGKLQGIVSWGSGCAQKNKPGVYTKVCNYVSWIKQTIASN
Procedure, shortened: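 Inactivation by incubation: enzyme (0.03–2.3 μM) with inhibitor (1.7–420 μM) added from Me2SO (8–12% final) in 0.1 M Hepes, 0.01 M CaCl2, pH 7.5, 25 °C. Aliquots withdrawn over time; residual activity read with Z-Phe-Gly-Arg-NA (100–120 μM) at 410 nm. kobs from ln v0/vt vs time; kobs/[I] typically averaged from duplicate or triplicate runs.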

[2] = target: Prothrombin (Homo sapiens) (UniProt P00734); assay: The compound was measured for inhibitory activity against human thrombin
Procedure, shortened: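 Human thrombin (0.03–2.3 μM) was incubated at 25 °C with inhibitor (1.7–420 μM) in 0.1 M Hepes, 0.5 M NaCl, pH 7.5, 8–12% Me2SO. Residual activity in withdrawn aliquots was measured with Z-Arg-SBzl (80–90 μM) and 4,4'-dithiodipyridine at 394 nm. kobs from ln v0/vt vs time; kobs/[I] typically averaged from duplicate or triplicate experiments.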

[3] = target: Prothrombin (Bos taurus) (UniProt P00735); assay: (§1) The compound was measured for inhibitory activity against bovine thrombin
[4] = target: Plasma kallikrein (Homo sapiens) (UniProt P03952); assay: The compound was measured for inhibitory activity against human plasma kallikrein; format: cell-free
Plasma kallikrein (Homo sapiens), sequence (P03952 20-390 limits assumed): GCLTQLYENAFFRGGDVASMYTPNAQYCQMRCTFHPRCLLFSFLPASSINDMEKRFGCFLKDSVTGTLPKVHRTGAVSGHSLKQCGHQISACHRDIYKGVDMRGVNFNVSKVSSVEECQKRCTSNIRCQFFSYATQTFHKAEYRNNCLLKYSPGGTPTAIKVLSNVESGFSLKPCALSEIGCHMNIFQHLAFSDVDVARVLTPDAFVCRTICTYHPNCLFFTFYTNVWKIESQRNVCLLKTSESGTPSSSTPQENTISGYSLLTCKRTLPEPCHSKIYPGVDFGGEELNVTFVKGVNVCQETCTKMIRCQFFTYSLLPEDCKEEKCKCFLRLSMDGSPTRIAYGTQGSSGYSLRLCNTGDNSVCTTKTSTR
Plasma kallikrein (Homo sapiens), sequence (P03952 391-638 limits assumed): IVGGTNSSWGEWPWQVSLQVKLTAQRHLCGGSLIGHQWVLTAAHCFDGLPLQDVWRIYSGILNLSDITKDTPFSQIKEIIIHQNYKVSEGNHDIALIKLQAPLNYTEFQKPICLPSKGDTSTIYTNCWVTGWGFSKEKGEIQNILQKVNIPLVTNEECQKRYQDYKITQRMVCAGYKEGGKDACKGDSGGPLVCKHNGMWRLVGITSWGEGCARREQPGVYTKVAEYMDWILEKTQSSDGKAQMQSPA
Procedure, shortened: (§2)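 Enzymes (plasma kallikrein and factor XIIa of human origin) at 0.03–2.3 μM were incubated at 25 °C with inhibitor (1.7–420 μM) in 0.1 M Hepes, 0.01 M CaCl2, pH 7.5, 8–12% Me2SO. Timed aliquots were assayed for residual activity with Z-Arg-SBzl (80–90 μM) plus 4,4'-dithiodipyridine, read at 394 nm. Pseudo-first-order kobs came from ln v0/vt vs time; kobs/[I] typically averaged from duplicate or triplicate runs.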

[5] = target: T2, Coagulation factor XII (Homo sapiens) (UniProt P00748); assay: (§3) The compound was measured for inhibitory activity against human coagulation factor XII; procedure, shortened: as §2
T2 sequence (whole entry): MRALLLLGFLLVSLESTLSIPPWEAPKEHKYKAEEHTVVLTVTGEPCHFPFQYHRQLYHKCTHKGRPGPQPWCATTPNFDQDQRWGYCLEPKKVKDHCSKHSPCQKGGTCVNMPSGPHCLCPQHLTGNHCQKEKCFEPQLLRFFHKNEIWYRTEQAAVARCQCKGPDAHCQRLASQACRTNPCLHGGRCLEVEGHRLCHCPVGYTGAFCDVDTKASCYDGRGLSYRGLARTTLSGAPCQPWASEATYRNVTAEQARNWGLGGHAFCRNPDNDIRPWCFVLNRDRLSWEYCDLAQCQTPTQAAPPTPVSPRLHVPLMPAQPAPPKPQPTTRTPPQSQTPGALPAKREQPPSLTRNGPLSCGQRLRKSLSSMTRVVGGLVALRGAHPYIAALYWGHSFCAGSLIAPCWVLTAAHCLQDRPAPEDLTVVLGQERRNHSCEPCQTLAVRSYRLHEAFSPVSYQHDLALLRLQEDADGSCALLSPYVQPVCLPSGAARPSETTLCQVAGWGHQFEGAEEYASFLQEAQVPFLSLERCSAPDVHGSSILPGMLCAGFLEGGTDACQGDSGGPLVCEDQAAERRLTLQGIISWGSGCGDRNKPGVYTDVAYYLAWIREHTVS

[6] = target: T1, Serine protease 1 (Bos taurus); assay: The compound was measured for inhibitory activity against bovine trypsin; NI=No inhibition
Procedure, shortened: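 Irreversible inactivation by incubation: enzyme (0.03–2.3 µM) mixed with inhibitor (1.7–420 µM, added in Me2SO, 8–12% final) in 0.1 M Hepes, 0.01 M CaCl2, pH 7.5, at 25 °C. Aliquots were taken over time and residual activity read with Z-Phe-Gly-Arg-NA (100–120 µM) at 410 nm. kobs came from ln v0/vt vs time, and kobs/[I] from the average of duplicate or triplicate runs.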

[7] = target: Prothrombin (Homo sapiens) (UniProt P00734); assay: The compound was measured for inhibitory activity against human thrombin; NI=No inhibition
Procedure, shortened: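 Human thrombin (0.03–2.3 µM) was incubated with inhibitor (1.7–420 µM, added in Me2SO, 8–12% final) in 0.1 M Hepes, 0.5 M NaCl, pH 7.5, at 25 °C. Timed aliquots were assayed for residual activity with Z-Arg-SBzl (80–90 µM) plus 4,4'-dithiodipyridine at 394 nm. Pseudo-first-order kobs came from ln v0/vt vs time, and kobs/[I] was typically averaged over duplicate or triplicate experiments.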

[8] = target: Prothrombin (Homo sapiens) (UniProt P00734); assay: as §1
[9] = target: T3, Coagulation factor XII (Bos taurus) (UniProt P98140); assay: as §3; procedure, shortened: as §2
T3 sequence (whole entry): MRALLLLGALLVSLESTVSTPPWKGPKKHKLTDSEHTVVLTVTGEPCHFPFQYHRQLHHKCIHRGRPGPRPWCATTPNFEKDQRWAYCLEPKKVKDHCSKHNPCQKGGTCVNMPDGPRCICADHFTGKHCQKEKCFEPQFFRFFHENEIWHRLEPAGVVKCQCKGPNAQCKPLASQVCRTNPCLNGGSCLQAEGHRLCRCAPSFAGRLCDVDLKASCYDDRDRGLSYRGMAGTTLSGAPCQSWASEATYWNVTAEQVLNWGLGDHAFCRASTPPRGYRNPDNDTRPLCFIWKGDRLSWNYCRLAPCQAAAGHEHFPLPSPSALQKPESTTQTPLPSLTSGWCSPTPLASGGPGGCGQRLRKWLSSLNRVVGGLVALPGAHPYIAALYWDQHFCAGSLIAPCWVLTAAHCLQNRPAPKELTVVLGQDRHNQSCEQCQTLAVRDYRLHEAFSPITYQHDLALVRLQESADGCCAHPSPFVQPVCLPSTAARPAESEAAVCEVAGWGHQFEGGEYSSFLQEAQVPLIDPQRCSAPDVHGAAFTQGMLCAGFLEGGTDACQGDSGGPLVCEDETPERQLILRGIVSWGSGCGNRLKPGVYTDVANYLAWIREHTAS

Row | SMILES | K obs / 1 [1] [M⁻¹ s⁻¹] | K obs / 1 [2] [M⁻¹ s⁻¹] | K obs / 1 [3] [M⁻¹ s⁻¹] | K obs / 1 [4] [M⁻¹ s⁻¹] | K obs / 1 [5] [M⁻¹ s⁻¹] | other results
1 | N=C(N)c1ccc(C[C@H](NC(=O)[C@@H]2CCCN2C(=O)[C@@H](N)Cc2ccccc2)P(=O)(Oc2ccccc2)Oc2ccccc2)cc1 | 50 | 54 | – | – | – | –
2 | N=C(N)c1ccc(C[C@H](N)P(=O)(Oc2ccccc2)Oc2ccccc2)cc1 | 32 | 2.2 | – | – | – | –
3 | N=C(N)c1ccc(C(NC(=O)[C@@H]2CCCN2C(=O)OCc2ccccc2)P(=O)(Oc2ccccc2)Oc2ccccc2)cc1 (some centres undefined) | 100 | 20 | 70 | 60 | 2.6 | –
4 | CC(=O)N[C@H](Cc1ccccc1)C(=O)N1CCC[C@H]1C(=O)N[C@@H](CCCN=C(N)N)P(=O)(Oc1ccccc1)Oc1ccccc1 | – | 1200 | – | – | – | –
5 | N=C(N)c1ccc(C(NC(=O)OCc2ccccc2)P(=O)(Oc2ccccc2)Oc2ccccc2)cc1 (centres undefined) | – | 80 | 170 | 18000 | 20 | –
6 | CCOP(=O)(OCC)[C@H](Cc1ccc(C(=N)N)cc1)NC(=O)[C@@H]1CCCN1C(=O)OCc1ccccc1 | – | – | – | – | – | K obs / 1 [6]: inactive; K obs / 1 [7]: inactive
7 | CC(C)(C)OC(=O)N[C@@H](Cc1ccccc1)C(=O)N1CCC[C@H]1C(=O)NC(c1ccc(C(=N)N)cc1)P(=O)(Oc1ccccc1)Oc1ccccc1 (some centres undefined) | 2200 | 11000 | 12000 | 160 | 52 | –
8 | N=C(N)c1ccc(C(NC(=O)[C@@H]2CCCN2C(=O)[C@@H](N)Cc2ccccc2)P(=O)(Oc2ccccc2)Oc2ccccc2)cc1 (some centres undefined) | 110 | 700 | 730 | 250 | 2.8 | –
9 | CC(C)(C)OC(=O)N[C@@H](Cc1ccccc1)C(=O)N1CCC[C@H]1C(=O)N[C@@H](Cc1ccc(C(=N)N)cc1)P(=O)(Oc1ccccc1)Oc1ccccc1 | 130 | 0.7 | – | – | – | –
10 | N=C(N)c1ccc(C(NC(=O)CNS(=O)(=O)c2ccc3ccccc3c2)P(=O)(Oc2ccccc2)Oc2ccccc2)cc1 (centres undefined) | 470 | – | – | 960 | – | K obs / 1 [8]: 170 M⁻¹ s⁻¹; K obs / 1 [9]: 25 M⁻¹ s⁻¹
11 | N=C(N)c1ccc(C[C@H](NC(=O)OCc2ccccc2)P(=O)(Oc2ccccc2)Oc2ccccc2)cc1 | 24 | 0.2 | – | – | – | –
